Screening results (PubChem)
In the library only some 1.1% were active in any assay of this set; here they are far more common.
proCasp3 act: procaspase-3 (human) activation. P42574. recombinant procaspase-3 D3A, Ac-DEVD-pNA absorbance 405 nm. activation, % at 8.5 µM. actives 0.11% (n = 330,000);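 active = activation above the mean of all tested compounds plus 3 SD, cut at about 21% in these data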;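 note: 0% = DMSO alone and 100% = DMSO wells spiked with extra 5 µM PC-3 D3A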
Target sequence (P42574 whole entry D9A/D28A/D175A): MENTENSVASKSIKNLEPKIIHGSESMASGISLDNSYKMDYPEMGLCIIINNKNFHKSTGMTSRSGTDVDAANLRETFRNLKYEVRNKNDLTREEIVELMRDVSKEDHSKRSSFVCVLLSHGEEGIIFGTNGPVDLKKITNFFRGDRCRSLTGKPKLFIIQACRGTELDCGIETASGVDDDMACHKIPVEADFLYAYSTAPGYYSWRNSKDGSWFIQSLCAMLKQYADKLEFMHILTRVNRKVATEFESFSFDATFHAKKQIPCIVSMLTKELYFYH
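Assay system – Procaspase-3 D3A mutant · Benchmarks – DMSO low control, extra-enzyme high control · Technique – 405 nm absorbance of p-nitroaniline, reads at 0 and 120 min · Doses – 8.5 µM nominal · Measure – % activation between DMSO and enzyme-spiked controls · Also added – Ac-DEVD-pNA chromogenic peptide substrate · Schedule – 1 h compound preincubation, 2 h substrate hydrolysis at 25 °C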
CaV13 FRET inh: Primary screen for inhibitors of IQ motif and Ca2+-dependent inactivation inhibitor domain binding in CACNA1D, Förster resonance energy transfer in living cells, …. inhibition, % at 12.3 µM. AID 743397. actives 0.098% (n = 340,000). HEK cells, CFP/YFP FRET ICDI-IQ, plate reader, 10 min; percent FRET-ratio fall versus neutral wells;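 active = mean replicate inhibition of at least 30% and at least 1% of replicates passing that level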;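 note: 0% = median of the neutral control wells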
T cell HTS: modulates CD8 T cell binding to vesicles. 2C CD8+ T cell-vesicle binding, flow cytometry; hits give low values. response (vesicle binding), % at 7 µM. actives 0.068% (n = 330,000). AID 2052;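 active = response, share of CD8 T cells binding vesicles, and their 90th percentile fluorescence all below set limits, cut at about 80% in these data, passing the limit was not always enough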;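 note: values below 100% mean blocked vesicle binding to the CD8+ T cells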
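Assay system: 2C TCR transgenic mouse naive CD8+ T cells, MACS-purified | Read-out: CD8+ gate FL2 mean fluorescence as % of same-row positive control | Signal: High-throughput flow cytometry with anti-B7-1 and anti-CD8 staining | Timing: Binding step 1.5 h, 37 °C, antibody labelling 20 min, ice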
aDG glyco act: alpha-DG glycosylation activation; actives 0.22% (n = 360,000); Pro5-aDG cells, alpha-DG glycosylation AlphaScreen (IIH6); 0% Pro5, 100% B10-LARGE cell signal; activation, % at 10 µM; AID 624168;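 active = activation of at least 8% versus controls, or a plate z-score of at least 8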;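 note: Pro5 are CHO cells carrying HIG-tagged alpha-DG that lacks glycosylation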
proCasp7 act: activates human procaspase-7, counter-screen for procaspase-3 activators; activation, % at 8.5 µM; P55210; recombinant procaspase-7, Ac-DEVD-pNA absorbance 405 nm; D23A/D198A/D206A triple mutant, cannot self-cleave; scale: DMSO 0, 5 µM enzyme 100; actives 0.093% (n = 330,000);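 active = percent activation above the screen-wide mean plus 3 SD, cut at about 25% in these data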
Target sequence (P55210 whole entry D23A/D198A/D206A): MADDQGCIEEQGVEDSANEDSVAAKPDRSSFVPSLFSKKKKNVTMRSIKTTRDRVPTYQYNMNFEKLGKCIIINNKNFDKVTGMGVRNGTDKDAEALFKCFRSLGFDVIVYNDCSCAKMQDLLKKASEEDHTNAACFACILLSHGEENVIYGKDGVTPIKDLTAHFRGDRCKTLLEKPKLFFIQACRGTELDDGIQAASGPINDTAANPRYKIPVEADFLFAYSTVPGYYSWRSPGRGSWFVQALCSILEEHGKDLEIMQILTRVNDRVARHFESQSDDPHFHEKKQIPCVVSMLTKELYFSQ
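Assay system – Uncleavable procaspase-7 mutant enzyme · Quantity – 2 µM procaspase-7 mutant as dispensed · Times – 1 h preincubation, 2 h reaction · Dosing – single nominal 8.5 µM compound dose, 0.8% DMSO final · Buffer or medium – Zinc-free 50 mM HEPES buffer, pH 7.4, with NaCl and Triton X-100 · Detection – Epi-absorbance of released pNA at 405 nm, two timepoints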
GRK2 inh: inhibitors of human GRK2 displacing RNA aptamer; bead flow cytometry, FAM-aptamer displacement from GRK2; actives 0.59% (n = 330,000); inhibition of aptamer binding, % at 10 µM;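 active = inhibition of aptamer binding above 40%, roughly 3 SD of noise, on plates passing a quality check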;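 note: median bead fluorescence of bound FAM aptamer so fluorescent compounds give negative values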
GRK2 CP1: human GRK2 inhibition confirmation, cherry pick 1 | shares compounds with GRK2 inh | bead-bound GRK2, FAM-aptamer displacement, flow cytometry | aptamer displacement, % at 10 µM | actives 4% (n = 2,000);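 active = aptamer displacement above 40%, near three times the noise of non-fluorescent compounds, on plates passing quality checks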;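 note: negative values mostly reflect intrinsic compound fluorescence rather than true enhancement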
FAM quench CP1: counter-screen for GRK2 aptamer inhibitors: fluorescent aptamer quenchers | shares compounds with GRK2 inh | Carboxyfluorescein RNA aptamer on beads, flow cytometry quenching; hits give low values | fluorescence response (% of DMSO), % at 10 µM | 2,000 tested, under 10 active;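 active = compounds that quench the bead-bound fluorescent RNA probe, cutting fluorescence to under half of the solvent control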;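 note: counterscreen run without GRK2 so only probe quenching by compound is measured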
GRK2 confirm 2: human GRK2 inhibition confirmation, cherry pick 2; shares compounds with GRK2 inh; bead-bound GRK2, FAM-aptamer displacement, flow cytometry; inhibition of aptamer binding, % at 10 µM; 360 tested, under 10 active; AID 504782;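 active = inhibition of aptamer binding above 40%, about triple the noise seen with nonglowing compounds, on plates passing quality control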;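 note: negative values mostly come from compounds that fluoresce themselves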
FAM quench SP: counter-screen for GRK2 binding hits: quenchers of fluorescent RNA aptamer; AID 588494; carboxyfluorescein RNA aptamer beads, flow cytometry quenching; hits give low values; 360 tested, under 10 active; shares compounds with GRK2 inh; fluorescence response vs DMSO, % at 10 µM;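 active = response vs DMSO under 50%, meaning signal dropped by over half, treated as fluorescence quencher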;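 note: labelled aptamer on streptavidin beads without GRK2 as a quench counter-screen; 100% = bead fluorescence of DMSO wells and lower means quenching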
An asterisk follows results filed as active; i = inactive; · = not tested or not shown.

SMILES	proCasp3 act	CaV13 FRET inh	T cell HTS	aDG glyco act	proCasp7 act	GRK2 inh	GRK2 CP1	FAM quench CP1	others
Cc1ccc(S(=O)(=O)N2CCOCC2)cc1C(=O)NCCc1ccc(Cl)cc1	4	-6	430	0	-1	0	·	·
CC(=O)c1ccc(NC(=O)c2c(C)nn(-c3ccccc3)c2Cl)cc1	2	2	i	0	1	3	·	·
COC(=O)[C@]12C[C@H](CC(=O)NCc3cccc4ccccc34)C(=O)N(Cc3ccc4c(c3)OCO4)C1=C[C@H](COCc1ccccc1)O[C@@H]2C	·	-8	·	·	·	·	·	·
O=S1(=O)N[C@@H](Cc2ccccc2)COc2cc(N3CCOCC3)ccc21	·	-5	·	·	·	·	·	·
COc1ccc(-c2cc(C(=O)N(C)Cc3nc4ccccc4c(=O)[nH]3)c3ccccc3n2)cc1OC	-2	-10	401	0	-13	29	0	101
CC(=O)NC(c1ccccc1)c1nc(-c2ccc(C)c(C)c2)cs1 (stereo not drawn)	·	-5	·	0	·	·	·	·
NS(=O)(=O)c1ccc(NS(=O)(=O)c2ccc(NC(=O)c3ccc(-c4ccccc4)cc3)cc2)cc1	1	-1	228	0	-2	41*	-4	108
NS(=O)(=O)c1cccnc1Nc1ccc(Cl)c(Cl)c1	-8	0	308	0	-6	0	·	·
CCCCN(C(=O)CSc1nnc(-c2ccc(OC)cc2)n1CC)c1c(N)n(Cc2ccccc2)c(=O)[nH]c1=O	3	-5	195	0	13	88*	-1	100
COc1cc(/C=N/Nc2ccc(C(=O)O)cc2)ccc1O	-5	-3	334	1	-4	41*	26	90
Cn1c2ccccc2c(=O)c2cc(C#Cc3ccccn3)ccc21	-6	5	295	0	1	0	·	·
Cc1ccc(S(=O)(=O)N2CCC(C(=O)NNC(=O)c3ccncc3)CC2)cc1	1	7	458	0	6	0	·	·
COc1ccc(-n2nc(C(=O)NCC(=O)N(C)Cc3ccccc3)c3ccccc3c2=O)c(OC)c1	5	-5	292	0	8	1	·	·
Cc1ccc(C(=O)Nc2cccc(C(F)(F)F)c2)cc1NC(=O)c1ccno1	1	-5	365	0	1	1	3	103
Cc1ccc2[nH]c(-c3ccccc3)c(CN3CCCC3)c(=O)c2c1	1	-4	218	0	-2	0	·	·
Cc1c(N2C(=O)/C(=C/c3ccc(N(C)C)cc3)N(C)C2=S)c(=O)n(-c2ccccc2)n1C	·	-18	·	0	·	·	·	·
Cn1c(=S)n(CCC(=O)O)c2ccccc21	-4	-2	624	0	-4	15	-1	98
Cc1ccc(NC2c3ncccc3C(=O)N2Cc2ccc(F)cc2)cc1 (stereo not drawn)	0	-6	269	0	-4	76*	0	104
COc1ccccc1NC(=O)N1CCC(c2nc3cc(C)c(C)cc3[nH]2)CC1	2	-12	321	0	7	25	0	97
CCOc1ccccc1C1C(C#N)=C(N)Oc2cc(N)ccc21 (stereo not drawn)	-8	20	225	0	-18	97*	-2	103
CCNc1nc(NCC)n2c(SCC(=O)Nc3cc(OC)ccc3OC)nnc2n1	18	-6	318	0	4	0	·	·	GRK2 confirm 2=-13;FAM quench SP=101
COc1ccc(OCC(=O)Nc2ccccc2Cl)cc1	2	-6	238	0	0	1	·	·
CCN(CC)S(=O)(=O)c1ccc(N2CCOCC2)c(NC(=O)CC23CC4CC(CC(Br)(C4)C2)C3)c1	-7	-16	199	0	-15	100*	·	·	GRK2 confirm 2=0;FAM quench SP=96
COc1ccc(S(=O)(=O)NCc2ccc3c(c2)cc(C)n3C)cc1	-8	-5	367	0	5	0	·	·
C/C(=N\NC(=S)NCc1ccccc1)c1cccc(Br)c1	-2	-18	156	1	0	0	·	·
SMILES	proCasp3 act	CaV13 FRET inh	T cell HTS	aDG glyco act	proCasp7 act	GRK2 inh	GRK2 CP1	FAM quench CP1	others
NS(=O)(=O)c1ccc(NC(=S)N2CCC(O)CC2)cc1	-8	-18	i	0	-15	91*	2	99
c1cncc(-c2nc(N3CCCCCC3)c3ccccc3n2)c1	2	·	491	0	11	5	·	·
O=C(O)C1CC(c2cccc(Br)c2)=NO1 (stereo not drawn)	10	-5	345	0	6	0	·	·	GRK2 confirm 2=-5;FAM quench SP=107
O=C(Cc1ccccc1)Nc1ccc(NC(=O)c2ccccc2)nc1	6	-6	584	0	0	41*	·	·	GRK2 confirm 2=8;FAM quench SP=101
Cc1ccc(CCNC(=O)CC(C)CC2=NS(=O)(=O)c3ccccc3N2)cc1 (stereo not drawn)	3	-2	941	5	-3	65*	-3	95
Cc1cccc(N2CC(C(=O)Nc3ccccc3N3CCOCC3)CC2=O)c1C (stereo not drawn)	9	-9	608	0	1	32	1	100
O=C(O)C1CC=CCC1C(=O)Nc1ccc(F)c(F)c1 (stereo not drawn)	-1	·	852	0	3	2	·	·
CCCCOC(=O)c1cc(C)nc2ccc(Br)cc12	0	·	583	0	-3	17	-1	94
